# Test results reported in PMC8178987 (Chemical Science, 2020).
# pKd: −log10 of the molar value.
# How the values were obtained:
# Assay type in all cases: binding
# gpPorA = assay: Single-channel recording of peptide interaction/translocation with gpPorA; conditions: for discrimination of R4 and R9 in competitive blocking: R4 10 µM, cis and R9 100 nM, 150 mM KCl
# pPorA-C24 = conditions: subconductance pores; R6 1 µM cis; R9 0.5 µM; 150 mM KCl, pH 7.4
# pPorA-K24 = assay: Single-channel recording of peptide interaction with pPorA-K24; conditions: for ion current blockages: cis, 0.15 M KCl, pH 7.4
# pPorA-A24 = assay: Single-channel recording of peptide interaction with pPorA-A24
# Method in brief: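 Single pores in planar lipid bilayers formed on an aperture prepainted with hexadecane in n-pentane (5 mg mL−1). Test peptide added to the cis side in 0.15 M KCl, 10 mM HEPES, pH 7.4, recorded at −5 and −20 mV. Current was digitally filtered at 4 and 7 kHz with an 8-pole Bessel filter. τoff came from dwell-time histograms.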
# [1] = 0.5 μM, cis, negative voltages, 0.15 M KCl, pH 7.4
# [2] = 0.5 μM, trans, +10 mV to +35 mV, 0.15 M KCl, pH 7.4
substance,measurement,setting,value
hexaarginine [R6],blockage events,"gpPorA; 0.5 μM, cis, above −25 mV, 0.15 M KCl, pH 7.4",not resolved accurately
same,blockage events,"gpPorA; 0.5 μM, cis, higher positive voltages, 0.15 M KCl, pH 7.4",no blockage events were observed
same,ion current blockage (block),gpPorA; [1],100%
same,frequency of blockage events,"gpPorA; 0.5 μM, cis, −5 mV to −25 mV, 0.15 M KCl, pH 7.4",decreased with an increase in the voltage
same,ion current blockages,"gpPorA; 0.5 μM, trans, 0.15 M KCl, pH 7.4",time-resolved ion current blockages
same,asymmetry in peptide binding/translocation between cis and trans sides,"gpPorA; 0.5 μM, 0.15 M KCl, pH 7.4",no significant asymmetry
same,pKd,"gpPorA; read-out: KDcis, cis, −10 mV, 0.15 M KCl, pH 7.4",5.28
same,ion current blockages,pPorA-C24,combination of strong and weak ion current blockages
nonaaspartate [D9],ion current blockages,pPorA-K24; 0.5 μM,did not produce defined ion current blockages
same,ion current blockages,"pPorA-K24; 10 μM, +50 mV","very short, less frequent ion current blockage"
same,ion current blockages,"pPorA-K24; 10 μM, negative voltages",no ion current blockages were observed
same,binding affinity,pPorA-K24; compared with R9 binding to cation-selective gpPorA (C24),weak D9 peptide binding
same,ion current blockages,"gpPorA; 100 μM, cis, different peptide concentrations and voltages, 0.15 M KCl, pH 7.4",did not produce any ion current blockages
nonaarginine [R9],ion current blockages,"pPorA-A24; 0.5 μM, cis, −5 mV to −20 mV, 0.15 M KCl, pH 7.4",ion current blockages exclusively at negative voltages
same,binding affinity,pPorA-A24; directly formed pPorA compared to self-assembled gpPorA,less affinity
same,ion current blockages,"gpPorA; 0.5 μM, cis, above +40 mV, 0.15 M KCl, pH 7.4",less frequent ion current blockages
same,frequency of ion current blockages,"gpPorA; 0.5 μM, cis, above −40 mV, 0.15 M KCl, pH 7.4",considerably reduced
same,ion current blockage (block),gpPorA; [1],100%
same,ion current blockages,"gpPorA; 0.5 μM, cis, pH 7.4, 0.15 M KCl, compared with pH 4.5",voltage-dependent well-defined ion current blockages
same,ion current blockages,"gpPorA; 0.5 μM, cis, −5 mV, −10 mV and −15 mV, pH 4.5, citrate buffer, 0.15 M KCl","short-lived, less frequent ion current blockages"
same,pore state on peptide addition,"gpPorA; 0.5 μM, cis, −5 mV, 0.15 M KCl, pH 7.4",predominantly remained closed
same,voltage dependence of kon and koff,"gpPorA; 0.5 μM, cis, −10 mV to −35 mV, 0.15 M KCl, pH 7.4",increased with the voltage
same,ion current blockages,"gpPorA; 0.5 μM, cis, −20 mV and −25 mV, pH 4.5, citrate buffer, 0.15 M KCl",no prominent blockage events
same,ion current blockage (block),gpPorA; [2],100%
same,voltage dependence of kon and koff,gpPorA; [2],an increase in the kon and koff
same,τoff,"gpPorA; 0.5 μM, trans, +10 mV, 0.15 M KCl, 10 mM HEPES, pH 7.4, n = 3",35 ± 3 ms
same,ion current blockages against the electrophoretic pulling,"gpPorA; 0.5 μM, trans, negative voltages, 0.15 M KCl, pH 7.4",ion current blockages against the electrophoretic pulling was observed
same,asymmetry in peptide binding/translocation between cis and trans sides,"gpPorA; 0.5 μM, 0.15 M KCl, pH 7.4",well-defined asymmetry
same,ion current blockages,"gpPorA; 1 μM, cis, added after D9 to the same pores, 0.15 M KCl, pH 7.4",voltage-dependent intense blockage events
same,τoff,"gpPorA; 100 μM, cis, −10 mV, 1 M KCl, 10 mM HEPES, pH 7.4, n = 3",0.14 ± 0.02 ms
same,ion current blockage (block),"gpPorA; 100 μM, cis, −10 mV, 1 M KCl, pH 7.4",~70%
same,ion current blockages,"gpPorA; 100 μM, cis, −20 mV, −30 mV and −50 mV, 1 M KCl, pH 7.4",less frequent to unresolved ion current blockages
same,discrimination of R4 and R9 in competitive blocking,"gpPorA; cis, −20 mV and −25 mV, pH 7.4",discriminated based on τoff
same,ion current blockages,pPorA-C24,combination of strong and weak ion current blockages
tetraarginine [R4],binding to pore,"gpPorA; 10 μM, cis/trans, 0.15 M KCl, pH 7.4",weak electrostatic binding
same,frequency of the blockage events,"gpPorA; 10 μM, cis, negative voltages to −75 mV, 0.15 M KCl, pH 7.4",increased with the voltage
same,ion current blockages,"gpPorA; 10 μM, cis, positive voltages, 0.15 M KCl, pH 7.4",No peptide-induced ion current blockages were detected
same,ion current blockages,"gpPorA; 10 μM, cis, −25 mV, 0.15 M KCl, pH 7.4",occasional ion current blockages
same,τoff (mean dwell time of blocking),"gpPorA; 10 μM, cis, −75 mV, 0.15 M KCl, 10 mM HEPES, pH 7.4, n = 3",165 ± 15 μs
same,ion current blockages,"gpPorA; 10 μM, trans, higher positive voltages, 0.15 M KCl, pH 7.4","short, less frequent blockage events"
same,discrimination of R4 and R9 in competitive blocking,"gpPorA; cis, −20 mV and −25 mV, pH 7.4",discriminated based on τoff
